From ChEMBL document CHEMBL1140965, “New 1-indanone thiosemicarbazone derivatives active against BVDV” (Eur J Med Chem, 2008) come the findings set out here.

SMILES strings stand for the structures. Where only a bound is given, the exact number is not on record here.

Data set [1] in a line: Selectivity index, ratio of CC50 for MDBK cells to EC50 for bovine viral diarrhoea virus type-1 NADL. Format: toxicity, cell-based. The settings on record: cattle, read-out: Ratio CC50/EC50. A digest of the protocol: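 Ratio of CC50 to EC50. CC50 comes from a 3-day MTS/PMS proliferation assay on MDBK cells. EC50 comes from protection of MDBK cells against NADL-strain cytopathic effect after 3 days, read by MTS/PMS at 490 nm. Both values were derived by logarithmic interpolation from dose-response curves.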

Data set [2] deals with Bovine viral diarrhea virus 1. As to the kind of experiment: Antiviral activity against bovine viral diarrhoea virus type-1 NADL in MDBK cells assessed as inhibition of virus-induced cytopathic effect. The settings on record: Bovine viral diarrhea virus isolates and strains. Format: functional, organism-based. A digest of the protocol: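 MDBK cells seeded at 1 × 10^4 per well in MEM-FBS, 24 h at 37 °C, 5% CO2; medium replaced with serial compound dilutions (DMSO stocks 1 mg/mL), then BVDV inoculum giving >80% CPE by 3 days at 37 °C. Uninfected and virus-only controls on each plate. Read-out is MTS/PMS in MEM-DHS, absorbance 490 nm. EC50 = 50% protection against CPE, logarithmic interpolation from dose-response curves.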
(Damage to the host cells serves as the signal in cytopathic effect assays.)

A short description of data set [3]: Cytotoxicity against MDBK cells after 3 days by MTS/PMS assay. The data set is classed as cell-based, Bos taurus. Conditions: cattle. A digest of the protocol: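 MDBK cells seeded at 1 × 10^4 per well in MEM-FBS; serial compound dilutions added 24 h later (DMSO stocks 1 mg/mL). Cells proliferated 3 days at 37 °C. MTS/PMS was then added for 3 h at 37 °C and absorbance read at 490 nm. Viability is the percentage of untreated-cell absorbance. CC50 = 50% inhibition of proliferation, logarithmic interpolation from dose-response curves.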

In data set [4] the test system is Human immunodeficiency virus 1. As to the kind of experiment: Antiviral activity against HIV1. Format: functional, organism-based.
A further data set relates to Poliovirus 1. As to the kind of experiment: Antiviral activity against poliovirus type-1 Sabin. Conditions: Enterovirus C. The data set is classed as functional, organism-based.
The subject of data set [5] is Vesicular stomatitis virus. Briefly: Antiviral activity against Vesicular stomatitis virus type-1 Indiana. Format: functional, organism-based.
A further data set relates to Human alphaherpesvirus 1. Briefly: Antiviral activity against HSV1 F. Format: functional, organism-based. Conditions: Human alphaherpesvirus 1, F.

Usually EC50 stands for the concentration that produces a half-maximal response. Broadly, the CC50 is the concentration that lowers cell viability or growth by half. Read a high CC50 as lower toxicity to the cells. As to `Cc1cc2c(c(C)c1Cl)/C(=N/NC(N)=S)CC2`, in data set [1], the selectivity ratio is 10.9. The half-maximal effective concentration (EC50) in data set [2] was 7.4 µM. In data set [3], this compound showed a CC50 at 72 h of 80.7 µM.
In the same order, the values of `NC(=S)N/N=C1\CCc2cc(Br)ccc21` are more than 8.29, 1.81 µM and more than 15 µM.
Regarding `Cc1cc2c(c(C)c1Cl)CC/C2=N\NC(N)=S`, the selectivity ratio in data set [1] is less than 6.53. In addition, the EC50 in data set [2] was more than 11.1 µM. The 50% cytotoxic concentration (CC50) at 72 h in data set [3] was 72.5 µM.
In the same order, the values of `Cc1cccc2c1CC/C2=N\NC(N)=S` are 20.3, 8.13 µM and 165 µM.
Turning to `Cc1cc(C)c2c(c1)CC/C2=N\NC(N)=S`, half-maximal cytotoxicity in data set [3] (CC50 at 72 h) was put at 51.7 µM.
`COc1ccc2c(c1)CC/C2=N\NC(N)=S`: the selectivity ratio in data set [1] was 7.93. Besides, the EC50 in data set [2] was determined as 18.8 µM. The CC50 at 72 h in data set [3] turned out to be 149 µM.
With `Cc1ccc2c(c1)CC/C2=N\NC(N)=S`, in data set [1], the selectivity ratio was found to be 20.1. For the same compound, the EC50 in data set [2] is 6.48 µM. Moreover, the midpoint of cytotoxicity in data set [3], the CC50 at 72 h, lay at 130 µM.
Taken in the same sequence, the figures for `COc1cccc2c1CC/C2=N\NC(N)=S` were 3.39, 242 µM and 822 µM.
On to `COc1ccc2c(c1OC)CC/C2=N\NC(N)=S`, for which the selectivity ratio in data set [1] was determined as 12.2. Further, the EC50 in data set [2] came out at 11.5 µM. In data set [3], the CC50 at 72 h was 141 µM.
For `NC(=O)c1ncn([C@@H]2O[C@H](CO)[C@@H](O)[C@H]2O)n1` [RIBAVIRIN], the EC50 in data set [2] amounted to 4.62 µM. In addition, half-maximal cytotoxicity in data set [3] (CC50 at 72 h) was put at 54 µM.
Take `COc1cc2c(cc1OC)/C(=N/NC(N)=S)CC2`: the EC50 is more than 38 µM in data set [4]; 64 µM in the data set with Poliovirus 1; more than 75.5 µM in data set [5]; more than 64 µM with Human alphaherpesvirus 1; 1.75 µM in data set [2]. In addition, the selectivity ratio in data set [1] worked out at 80.3. Moreover, the CC50 at 72 h in data set [3] stood at 140 µM.
As for `NC(=S)N/N=C1\CCc2cc(Cl)ccc21`, the selectivity ratio in data set [1] was more than 3.07. For the same compound, the concentration for a half-maximal effect (EC50) in data set [2] came out at 8.8 µM. Moreover, the half-maximal cytotoxic concentration (CC50) at 72 h in data set [3] was more than 27 µM.
In the same order, the values of `Cc1cc(C)c2c(c1Br)CC/C2=N\NC(N)=S` are 15.5, 8.94 µM and 139 µM.
Taken in the same sequence, the figures for `NC(=S)N/N=C1\CCc2ccccc21` were 8.6, 18.1 µM and 156 µM.
In the same order, the values of `COc1ccc2c(c1)/C(=N/NC(N)=S)CC2` are 4.09, 26 µM and 106 µM.
